# This is a sample that favours compounds with a hit; in the whole collection about 2.2% have one here.
# SKN-1 block – C. elegans SKN-1 inhibition. C. elegans VP596 Pgst-4::GFP/RFP ratio, acrylamide-induced, 24 h. inhibition, % at 21.8 µM. 360,000 compounds, 0.49% hits;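 active = interference check ratio from 0.5 to 1.5 plus GFP to RFP signal ratio inhibition reaching or exceeding a fixed threshold, cut at about 30% in these data, passing the limit was not always enough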
# DDE Tn6 FP inh – inhibitors of Tn6 peptide binding to human fibrin DD(E); inhibition, % at 8.3 µM; 370,000 compounds, 0.21% hits; Fibrin DD(E) TRITC-Tn6 fluorescence polarization displacement;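 active = inhibition above a per-campaign cutoff: mean of compounds within control limits plus 3 SD, cut at about 15% in these data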;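 note: 0% = median of all compound wells on the plate and 100% = blocking peptide control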
# proKLK7 act – activators of human kallikrein-7 zymogen; 370,000 compounds, 0.9% hits; purified proKLK7, EDANS-DABCYL substrate fluorescence; 100% is mature enzyme control, 0% vehicle; AID 652039; activation, % at 7 µM; P49862;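 active = activation above the mean of all tested compounds plus 3 SD, computed per campaign excluding outliers beyond control limits, cut at about 13% in these data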
# DDE Tn7 FP inh – inhibitors of Tn7 peptide binding to human fibrin DD(E). 370,000 compounds, 0.13% hits. P02675. inhibition, % at 8.3 µM. FP displacement of FITC-Tn7 peptide from fibrin DD(E); 0% = median of compound wells per plate;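 active = inhibition above the mean of compounds falling within the control limits plus 3 SD of them, cut at about 14% in these data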;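 note: 0% = plate median of compound wells and 100% = 10 µM Aha-Tn7 peptide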
#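 System: human fibrin DD(E); quantity: Fibrin-DD(E) at 2 µM final; also added: fluorescent Tn7 probe at 0.1 µM; compound dosing: single nominal test concentration of 8.3 µM per compound; schedule: 10 min preincubation, 3 h with tracer, room temperature; detection: fluorescence polarization of the labelled Tn7 tracer; repeats: one replicate per compound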
# Neddyl block – inhibitors of human cullin neddylation. P61081+Q13564. TR-FRET cullin neddylation, biochemical. calls only at 25 µM. 360,000 compounds, 0.58% hits. AID 651699; in the data active = inhibition above about 36%
# Target sequence (P61081 whole entry, looked up): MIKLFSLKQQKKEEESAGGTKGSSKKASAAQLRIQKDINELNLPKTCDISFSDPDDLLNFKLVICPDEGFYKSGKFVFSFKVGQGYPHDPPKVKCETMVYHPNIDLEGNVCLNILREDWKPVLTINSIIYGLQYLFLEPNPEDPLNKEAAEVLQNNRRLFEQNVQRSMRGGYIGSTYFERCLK
# Target sequence (Q13564 whole entry, looked up): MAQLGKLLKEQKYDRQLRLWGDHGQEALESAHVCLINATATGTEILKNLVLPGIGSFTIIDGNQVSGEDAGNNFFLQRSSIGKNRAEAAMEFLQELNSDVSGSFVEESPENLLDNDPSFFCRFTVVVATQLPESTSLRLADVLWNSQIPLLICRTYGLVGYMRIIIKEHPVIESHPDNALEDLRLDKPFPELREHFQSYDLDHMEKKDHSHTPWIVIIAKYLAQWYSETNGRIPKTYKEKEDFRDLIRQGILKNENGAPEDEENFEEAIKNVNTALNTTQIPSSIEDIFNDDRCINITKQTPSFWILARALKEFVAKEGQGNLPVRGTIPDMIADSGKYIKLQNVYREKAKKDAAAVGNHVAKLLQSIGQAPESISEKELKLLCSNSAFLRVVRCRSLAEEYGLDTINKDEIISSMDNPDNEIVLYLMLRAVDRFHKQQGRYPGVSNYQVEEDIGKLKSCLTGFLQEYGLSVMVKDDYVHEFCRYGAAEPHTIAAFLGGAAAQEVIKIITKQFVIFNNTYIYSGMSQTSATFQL
# MT1-MMP act inh – MT1-MMP (human) activation inhibition | P50281 | HT1080 RFP-PRO-GFP cells, GFP/RFP ratio fluorescence, overnight; percent of plate control window, DMSO zero | GFP/RFP ratio change, % at 20 µM | 360,000 compounds, 0.061% hits | AID 651647;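 active = GFP/RFP ratio change of at least 30% with cell ATP level not reduced by more than half and red fluorescence within 50% of control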
#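 Assay system: HT1080 cells carrying an RFP-PRO-GFP reporter | Dosing: Single dose of 20 µM compound, 1% DMSO final | Incubation: Cells overnight before dosing, compound overnight, 37 °C, 5% CO2 | Evaluation: GFP/RFP fluorescence ratio | Control set: DMSO and RFP-L50D-GFP cell wells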
# Neddyl conf – cullin neddylation inhibition, confirmation; shares compounds with Neddyl block; TR-FRET cullin neddylation biochemical assay; calls only at 25 µM; 1,800 compounds, 13% hits; AID 652217; in the data active = inhibition above about 40%;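 note: neddylation substrate is the cullin 1 ring ligase complex with SKP2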
# Active calls of the source: *; i = inactive; . = no result given; + = active, no number.
SMILES,SKN-1 block,DDE Tn6 FP inh,proKLK7 act,DDE Tn7 FP inh,Neddyl block,MT1-MMP act inh,Neddyl conf
Cc1cc(=O)oc2cc(OCC(=O)N3CC(=O)Nc4ccccc43)c(Cl)cc12,-1,-4,2,-7,+,-2,i
CCCCNC(=S)N(C)N=C1CCC(c2ccccc2)CC1 (stereo unspecified),1,-1,0,0,i,-1,.
CC(C)OC(=O)/C(=C\c1ccc2c(c1)c1ccccc1n2C)NC(=O)c1ccccc1,-2,-10,-10,7,+,-2,.
Cn1c(=O)c2cc3ccc(Cl)cc3nc2n(C)c1=O,-10,4,-1,-4,i,3,.
CC1CCC2(CC1)CCN(CCCOC(=O)NCc1ccc(Cl)cc1)C2=O (stereo unspecified),.,6,1,7,.,.,.
O=C(c1nc[nH]c1C(=O)N1CCc2ccccc2C1)N1CCc2ccccc2C1,38*,3,0,-3,i,1,.
O=C(NCc1ccccn1)c1cccn1-c1ncc(C(F)(F)F)cc1Cl,13,-3,0,3,i,5,.
COc1ccc(CNC(=O)CCNS(=O)(=O)c2ccc(Br)s2)cc1,2,5,0,8,i,-1,.
COc1ccc(/C=C/c2nnc(NC(C)=O)s2)cc1,4,-3,-5,1,+,2,i
COc1cccc(-c2cc(C(=O)NC3CCCC3)c3ccccc3n2)c1,10,0,0,4,i,2,.
Cc1ccc2ccc(C#N)cc2c1O,12,6,3,3,+,-7,+
CCCNC(=O)c1cc2nc(-c3ccccc3)cc(C(F)(F)F)n2n1,3,7,1,0,+,6,.
CC(NC(=O)C(C)N1c2cccc3cccc(c23)S1(=O)=O)c1ccccc1 (stereo unspecified),10,-9,-2,-6,+,0,i
COC(=O)C1(S(=O)(=O)c2cc(Br)cc3c2N(C(C)=O)CC3)CC1,15,.,.,.,i,6,.
Cc1oc(C(C)(C)C)cc1C(=O)Nc1cccc(/C=C\C(=O)O)c1,0,-2,0,7,i,-2,.
Cc1ccc(-c2cc(-c3ccco3)c(C#N)c(=O)[nH]2)cc1,6,-3,-4,-1,+,-2,i
COc1ccc2[nH]c(C(=O)N/N=C/c3ccc(O)cc3O)cc2c1,-3,-26,-33,6,+,-10,.
CC/C(=N\Nc1ccnc2cc(Cl)ccc12)c1ccc(O)cc1,7,-2,3,-2,+,0,i
CCOc1ccc2[nH]c(C)c(CN3CCOCC3)c(=O)c2c1,13,-9,2,-2,i,-1,.
CN(Cc1ccccc1)C(=O)COC(=O)c1ccc(-n2cnnn2)cc1,11,4,0,3,i,3,.
COc1c(S(=O)(=O)n2nc(C)cc2C)ccc(Cl)c1Cl,-16,1,-1,1,i,5,.
O=c1[nH]nc(Cc2ccc(-c3ccccc3Cl)o2)c2ccccc12,7,12,0,-8,i,-11,.
CC1c2cc3c(cc2CCN1C(=O)c1ccc(Cl)cc1)OCCCO3 (stereo unspecified),-19,0,1,-3,i,0,.
N#C/C(=C/c1cn(-c2ccccc2)nc1-c1cccc(S(=O)(=O)N2CCOCC2)c1)C(=O)NCc1ccco1,-8,-3,1,-2,+,0,i
CC(Oc1ccc2c(-c3ccccc3)cc(=O)oc2c1)C(=O)NC(Cc1c[nH]c2ccc(O)cc12)C(=O)O (stereo unspecified),3,-6,0,9,i,-4,.
SMILES,SKN-1 block,DDE Tn6 FP inh,proKLK7 act,DDE Tn7 FP inh,Neddyl block,MT1-MMP act inh,Neddyl conf
O=S(=O)(Nc1nc2ccccc2nc1NCC1CCCO1)c1ccccc1 (stereo unspecified),-10,10,3,4,+,1,i
COc1cc(CNCCSc2nnnn2C)cc(Br)c1OCc1ccccc1F,-3,-5,0,1,i,2,.
CCC/C(=N\NC(=O)c1csc(C)c1C)c1cccs1,25,-1,0,4,i,-2,.
Cc1cc(/C=C(\C#N)C(=O)OCC(=O)NC(=O)NC(C)(C)C)c(C)n1CCC(C)C,-5,3,0,-3,+,3,i
COc1ccc(NC(=O)COC(=O)c2ccc(S(=O)(=O)N3CC(C)CC(C)C3)cc2)cc1OC (stereo unspecified),1,-2,1,2,i,0,.
NNC(=O)c1ccc(Cn2cc(Cl)cn2)o1,18,-5,0,-8,i,-4,.
CCCc1cc(=O)oc2c(C)c(OC3CCCCC3=O)ccc12 (stereo unspecified),4,-8,0,1,i,0,.
COc1ccc2sc(-c3ccc(SC)cc3)c(C#CCO)c2c1,8,0,-34,6,+,-5,.
CCc1nc2c(OCCOc3ccc(F)cc3)cccn2c1N(C)C(=O)C(C)C,16,2,0,7,i,0,.
Cc1ccc(-c2nnc(SCC(=O)NC(=O)Nc3ccc(C)cc3C)n2N)cc1,1,-6,0,8,i,2,.
COC(CNC(=O)c1ccc2nc(-c3ccccc3)c(-c3ccccc3)nc2c1)OC,-3,-1,-8,-7,+,-1,+
Cc1ccccc1OCC(=O)OCC(=O)Nc1ccc(N2CCOCC2)cc1,5,-7,0,1,i,-1,.
CCN1C(=O)c2cccc3c(NS(=O)(=O)c4ccc(NC(C)=O)cc4)ccc1c23,-12,-6,2,10,i,18,.
O=C(NC1CCCCC1)N(CCO)Cc1cc2cc3c(cc2[nH]c1=O)OCCO3,13,-4,2,-4,+,5,i
COc1cc2c(cc1OC)CN(C(=O)CSc1ccc(F)cc1)CC2,10,3,1,9,i,1,.
CC(=O)Nc1ccc(/C=C/c2nc3ccccc3o2)cc1,12,6,3,4,+,1,.
CCOC(=O)c1ccc(Nc2nc(N)c3cc(OC)c(OC)cc3n2)cc1,6,.,.,.,+,-4,.

# High-throughput results from PubChem.
